One data set concerns HT-22. Put plainly: Inhibition of beta-amyloid peptide-induced mitochondrial permeability transition pore opening in mouse HT22 cells assessed as increase in green/red fluorescence ratio at 5 uM pre-incubated for 10 mins before Abeta peptide addition by JC-1 assay. Set-up: scale not given: the % may be the effect or the level left. The class given is cell-based. A digest of the protocol: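 HT-22 mouse hippocampal cells (DMEM, 10% FBS, 37 °C, 5% CO2), 30,000/well seeded a day ahead; loaded with 7.5 μM JC-1 (final) in phenol red-free Opti-MEM for 1 h 15 min at 37 °C, PBS-washed. Compound 5 μM for 10 min, then Aβ1–42 5 μM. Fluorescence read hourly for 3 h, red ex/em 530/580, green 485/530; green/red ratio change relative to Aβ alone (100%).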

The nature of data set [1]: Toxicity against mouse HT22 cells assessed as cell viability at 5 uM after 24 hrs by MTT assay. To be noted: read-out: Activity. Format: cell-based, HT-22. A digest of the protocol:
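HT-22 cells, 5000/well, given compound at 5 μM without Aβ, 24 h at 37 °C. MTT added for 2 h at 37 °C, formazan dissolved in 10% Triton X-100/isopropanol with 0.1 M HCl for 1 h at room temperature; absorbance at 570 nm, vehicle-control values subtracted to derive viability.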

Consider 25 compounds from ChEMBL document CHEMBL3351742, “Novel quinazoline-urea analogues as modulators for Aβ-induced mitochondrial dysfunction: design, synthesis, and molecular docking study” (Eur J Med Chem, 2014).

Take `O=C(Nc1ccc(Cl)c(Cl)c1)Nc1cc2ncncc2cc1OCc1ccc(Cl)cc1`: the Activity in the data set with HT-22 came out at 91%. Regarding `Cc1ccc(NC(=O)Nc2cc3ncncc3cc2OCc2cccc(F)c2)cc1`, in the data set with HT-22, the Activity is 81%.

Take `O=C(Nc1ccc(C(F)(F)F)cc1)Nc1cc2ncncc2cc1OCc1ccc(Cl)cc1`: in the data set with HT-22, the Activity was 48%. The same measure, in the same setting: the figure for `O=C(Nc1cccc(Cl)c1)Nc1cc2ncncc2cc1OCc1ccccc1F` is 51.4%; for `O=C(Nc1ccc(Cl)c(Cl)c1)Nc1cc2ncncc2cc1OCc1ccc(F)cc1` it is 155%. For `O=C(Nc1cc2ncncc2cc1OCc1ccccc1F)Nc1cccc2ccccc12`, the Activity in the data set with HT-22 came to 39.4%. Also, in data set [1], the viability at 24 h, 5 µM was 83%. With `O=C(Nc1cccc(Cl)c1)Nc1cc2ncncc2cc1OCc1ccc(Cl)cc1`, the Activity with HT-22 is 64%. On the same count and under the same terms, the figure for `O=C(Nc1ccccc1F)Nc1cc2ncncc2cc1OCc1ccc(F)cc1` is 80.3%.

Turning to `O=C(Nc1ccccc1F)Nc1cc2ncncc2cc1OCc1ccccc1Cl`, in the data set on HT-22, the Activity is 31%. For the same compound, in data set [1], the viability at 24 h, 5 µM worked out at 101%. Turning to `O=C(Nc1cccc(F)c1)Nc1cc2ncncc2cc1OCc1ccccc1`, the Activity with HT-22 worked out at 38%. In data set [1], the viability at 24 h, 5 µM was 100%. Turning to `O=C(Nc1ccc(C(F)(F)F)cc1)Nc1cc2ncncc2cc1OCc1ccc(F)cc1`, the Activity with HT-22 came to 81%. Same read-out and setting: the figure for `O=C(Nc1cccc(F)c1)Nc1cc2ncncc2cc1OCc1ccc(F)cc1` is 61.5%. `O=C(Nc1ccc(C(F)(F)F)cc1)Nc1cc2ncncc2cc1OCc1ccccc1F`: the Activity in the data set on HT-22 stood at 68.6%. On the same count and under the same terms, the figure for `Cc1ccc(NC(=O)Nc2cc3ncncc3cc2OCc2ccc(F)cc2)cc1` is 99.2%.

Consider `O=C(Nc1cccc(F)c1)Nc1cc2ncncc2cc1OCc1ccccc1F`, for which the Activity in the data set with HT-22 stood at 56.9%. The same measure, in the same setting: the figure for `Cc1ccc(NC(=O)Nc2cc3ncncc3cc2OCc2ccc(Cl)cc2)cc1` is 63%. As to `Cc1ccc(NC(=O)Nc2cc3ncncc3cc2OCc2ccccc2Cl)cc1`, the Activity in the data set on HT-22 was found to be 54.7%. Turning to `O=C(Nc1ccccc1F)Nc1cc2ncncc2cc1OCc1ccc(Cl)cc1`, the Activity in the data set with HT-22 was 24%. The viability at 24 h, 5 µM in data set [1] was 102%. The like results for `O=C(Nc1cccc(F)c1)Nc1cc2ncncc2cc1OCc1cccc(F)c1` were, in that order, 27% and 104%. In the same order, the values of `Cc1ccc(NC(=O)Nc2cc3ncncc3cc2OCc2ccccc2F)cc1` are 26.7% and 131%. Take `O=C(Nc1cc2ncncc2cc1OCc1ccccc1)Nc1cccc2ccccc12`: the Activity in the data set with HT-22 amounted to 76%. Still for that read-out and setting: the figure for `Cc1ccc(NC(=O)Nc2cc3ncncc3cc2OCc2ccccc2)cc1` is 154%. With `O=C(Nc1cccc(F)c1)Nc1cc2ncncc2cc1OCc1ccc(Cl)cc1`, the Activity with HT-22 came to 29%. The viability at 24 h, 5 µM in data set [1] came out at 100%. `O=C(Nc1ccc(Cl)c(Cl)c1)Nc1cc2ncncc2cc1OCc1ccccc1`: in the data set with HT-22, the Activity came out at 73%. For the compound `O=C(Nc1cccc(Cl)c1)Nc1cc2ncncc2cc1OCc1ccc(F)cc1`, the Activity in the data set with HT-22 is 67.9%.
